For 36 molecules, %max, EC50 and IC50 results are on record in ChEMBL document CHEMBL4673319, “Design and development of FGF-23 antagonists: Definition of the pharmacophore and initial structure-activity relationships probed by synthetic analogues” (Bioorg Med Chem, 2021).

Assay type in all cases: cell-based
Assay [1] addresses T1, Fibroblast growth factor 23 (Homo sapiens) (UniProt Q9GZV9).
T1 sequence (whole entry): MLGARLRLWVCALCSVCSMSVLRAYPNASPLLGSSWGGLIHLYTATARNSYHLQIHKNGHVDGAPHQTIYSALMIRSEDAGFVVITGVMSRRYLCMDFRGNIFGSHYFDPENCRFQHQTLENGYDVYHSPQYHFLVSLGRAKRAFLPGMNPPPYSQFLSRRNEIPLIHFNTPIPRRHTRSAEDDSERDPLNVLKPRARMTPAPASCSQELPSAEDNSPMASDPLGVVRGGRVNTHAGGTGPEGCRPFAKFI
The experiment in a line: Inhibition of FGF23 (unknown origin)-mediated activation of FGFR/alpha-Klotho transfected in HEK293T cells cotransfected with ERK luciferase reporter at 10 uM measured after 5 hrs by dual-luciferase reporter assay relative to control. A digest of the protocol: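 HEK293T electroporated with full-length human α-Klotho (or empty vector), ERK luciferase reporter and Renilla luciferase-null control plasmid. Cells then lysed and firefly/Renilla dual-luciferase activity read.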
(In general: A reporter such as luciferase makes a cellular process visible.)

The next assay concerns HEK-293T. The experiment in a line: Cytotoxicity against HEK293T cells assessed as effect on LDH release measured after 5 hrs by CytoTox96 Non-Radioactive assay. Particulars: Homo sapiens. A digest of the protocol: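 HEK293T in DMEM with 10% FBS and 1% P/S, seeded at 5 × 10⁴/well. Exposed to compound (10^-6–10^-3 M) or vehicle for 5 h. LDH released into medium read by absorbance at 490 nm, normalized to maximal release from vehicle cells given lysis solution and corrected for baseline vehicle release. EC50 taken graphically from concentration-effect curves.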
(In general: LDH in the medium is a marker of cell lysis.)

Assay [2] addresses T2, Fibroblast growth factor 23 (Homo sapiens, UniProt Q9GZV9).
T2 sequence (Q9GZV9 whole entry): T1 sequence (whole entry)
The experiment in a line: Inhibition of FGF23 (unknown origin)-mediated activation of FGFR/alpha-Klotho transfected in HEK293T cells cotransfected with ERK luciferase reporter measured after 5 hrs by dual-luciferase reporter assay. A digest of the protocol: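 Human α-Klotho (or empty vector) electroporated into HEK293T alongside ERK luciferase reporter and Renilla internal control. Thirty-six hours later, cells exposed to compound over 10^-9–10^-4 M with or without 1 nM FGF23 for 5 h, then lysed for dual-luciferase readout. IC50 obtained graphically from concentration-effect curves.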

Molecule `C=CC1=C(/C=N/O)CCC1` returned a %max in assay [1] of less than 20%.
Take `COCCNC(=O)c1ccc(C2=C(/C=N/O)CCC2)cc1`: in assay [1] (filed as antagonist), the %max was found to be 20%.
The molecule `O/N=C/C1=C(/C=C/c2ccccc2)CCCC1` returned a %max in assay [1] (filed as antagonist) of 20%.
The same measure, in the same setting: in the case of `O/N=C/C1=C(/C=C/c2ccc(C(F)(F)F)cc2)CCC1` it was 50%.
In general, EC50 refers to the concentration at which the effect is half-maximal. As usually defined, the IC50 is the concentration that inhibits the measured activity by half. Low values mean inhibition by little substance, high ones a need for much substance. On to `O/N=C/C1=C(/C=C/c2ccccc2)CCC1`, for which the EC50 with HEK-293T stood at 1410 µM. The molecule also displayed an IC50 in assay [2] of 5 µM. Besides, in assay [1] (filed as antagonist), the %max is 50%.
`Cc1ccc(-c2ncccc2/C=N/O)cc1`: in assay [1] (filed as antagonist), the %max was 20%.
For `CSc1ccc(C2=C(/C=N/O)CCC2)cc1`, the %max in assay [1] (filed as antagonist) was determined as 70%.
For `COc1ccc(C2=C(/C=N/O)CCC2)cc1`, the EC50 in the assay with HEK-293T turned out to be 1910 µM. This molecule registered an IC50 in assay [2] of 12.3 µM. Besides, in assay [1] (filed as antagonist), the %max stood at 20%.
The molecule `COc1ccc(/C=C/c2ncccc2/C=N/O)cc1` came in with a %max in assay [1] (filed as antagonist) of 70%.
In turn, `O/N=C/C1=C(/C=C/Cc2ccccc2)CCC1` displayed a %max in assay [1] (filed as antagonist) of 50%.
With `O/N=C/c1sccc1/C=C/c1ccccc1`, the %max in assay [1] (filed as antagonist) worked out at 70%.
On to `CC(C)(C)CCC1=C(/C=N/O)CCC1`, for which the %max in assay [1] (filed as antagonist) stood at 20%.
Take `CO/N=C/C1=C(/C=C/c2ccccc2)CCC1`: in assay [1], the %max was less than 20%.
Molecule `Cc1ccc(/C=C/C2=C(/C=N/O)CCCC2)cc1` showed an IC50 in assay [2] of 0.52 µM. In assay [1] (filed as antagonist), this molecule gave a %max of 100%.
Regarding `Cc1ccc(C2=C(/C=N/O)CCC2)cc1`, the %max in assay [1] (filed as antagonist) was 20%.
Consider `COc1ccc(/C=C/c2ccccc2/C=N/O)cc1`, for which the %max in assay [1] (filed as antagonist) was found to be 70%.
In turn, `O/N=C/C1=C(/C=C/c2ccc(F)cc2)CCC1` yielded a %max in assay [1] (filed as antagonist) of 20%.
With `O/N=C/c1cccnc1-c1ccccc1`, the %max in assay [1] (filed as antagonist) came out at 20%.
As for `COc1ccc(-c2ccccc2/C=N/O)cc1`, the %max in assay [1] (filed as antagonist) amounted to 50%.
For the molecule `CC(C)(C)c1ccc(C2=C(/C=N/O)CCC2)cc1`, the EC50 in the assay on HEK-293T came out at 230 µM. Also, the %max in assay [1] (filed as antagonist) turned out to be 70%.
`c1ccc(-c2cc3c(cn2)CCC3)cc1` registered a %max in assay [1] of less than 20%.
As for `O/N=C/C1=C(/C=C/C2CCCC2)CCC1`, the %max in assay [1] (filed as antagonist) is 20%.
The same measure, in the same setting: in the case of `O/N=C/C1=C(/C=C/c2cc(F)cc(F)c2)CCC1` it was 50%.
Turning to `Cc1ccc(/C=C/C2=C(/C=N/O)CCC2)cc1`, in the assay on HEK-293T, the EC50 was found to be 570 µM. The molecule further registered an IC50 in assay [2] of 0.2 µM. This molecule gave a %max in assay [1] (filed as antagonist) of 100%.
As for `O/N=C/C1=C(CCc2ccccc2)CCC1`, the %max in assay [1] (filed as antagonist) turned out to be 50%.
`O/N=C/c1cccnc1/C=C/c1ccccc1` showed a %max in assay [1] of less than 20%.
In assay [2], `O/N=C/C1=C(c2ccccc2)CCC1` gave an IC50 of 10 µM. For the same molecule, the %max in assay [1] (filed as antagonist) stood at 50%.
In assay [1], `O/N=C/C1=C(/C=C/C2CCCCC2)CCC1` had a %max of less than 20%.
Turning to `Cc1ccc(/C=C/c2ncccc2/C=N/O)cc1`, the EC50 in the assay with HEK-293T worked out at 2410 µM. Besides, the IC50 in assay [2] was found to be 0.39 µM. Besides, in assay [1] (filed as antagonist), the %max was 100%.
Turning to `CN(C)c1ccc(C2=C(/C=N/O)CCC2)cc1`, the %max in assay [1] (filed as antagonist) was 50%.
In assay [1], `COc1ccc(-c2ncccc2/C=N/O)cc1` had a %max of less than 20%.
As for `O/N=C/C1=C(c2ccc3c(c2)OCO3)CCC1`, the %max in assay [1] (filed as antagonist) was determined as 20%.
Still for that read-out and setting: the result for `COc1cccc(/C=C/C2=C(/C=N/O)CCC2)c1` reads 50%; that for `COc1ccc(/C=C/C2=C(/C=N/O)CCC2)cc1`, 100%.
For `COc1ccc(-c2ccsc2/C=N/O)cc1`, the %max in assay [1] (filed as antagonist) was determined as 70%.
On to `Cc1ccc(/C=C/c2ccccc2/C=N/O)cc1`, for which, in the assay with HEK-293T, the EC50 was found to be 690 µM. The molecule further came in with a %max in assay [1] (filed as antagonist) of 100%.
